According to ChEMBL document CHEMBL4304834, “3-Amino-chromanes and Tetrahydroquinolines as Selective 5-HT2B, 5-HT7, or σ1 Receptor Ligands” (ACS Med Chem Lett, 2019):

Legend:
Assay type in all cases: cell-based
[1] = target: Beta-3 adrenergic receptor (Homo sapiens, UniProt P13945); assay: Displacement of [3H]-CGP12177 from human recombinant adrenergic Beta3 receptor expressed in Flp-In HEK cells at 10 uM after 90 mins by microbeta scintillation counting method relative to control
In short: (§1)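 Radioligand binding run by the NIMH Psychoactive Drug Screening Program. […] Otherwise Ki comes from sigmoidal curve fits of triplicate measurements in a single experiment, or is averaged over repeated experiments each run in triplicate.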

D(3) dopamine receptor = D(3) dopamine receptor (Homo sapiens, UniProt P35462); assay: Displacement of [3H]-N-methylspiperone from human recombinant dopamine D3 receptor expressed in HEKT cells after 90 mins by microbeta scintillation counting method
Chain of D(3) dopamine receptor (P35462 whole entry): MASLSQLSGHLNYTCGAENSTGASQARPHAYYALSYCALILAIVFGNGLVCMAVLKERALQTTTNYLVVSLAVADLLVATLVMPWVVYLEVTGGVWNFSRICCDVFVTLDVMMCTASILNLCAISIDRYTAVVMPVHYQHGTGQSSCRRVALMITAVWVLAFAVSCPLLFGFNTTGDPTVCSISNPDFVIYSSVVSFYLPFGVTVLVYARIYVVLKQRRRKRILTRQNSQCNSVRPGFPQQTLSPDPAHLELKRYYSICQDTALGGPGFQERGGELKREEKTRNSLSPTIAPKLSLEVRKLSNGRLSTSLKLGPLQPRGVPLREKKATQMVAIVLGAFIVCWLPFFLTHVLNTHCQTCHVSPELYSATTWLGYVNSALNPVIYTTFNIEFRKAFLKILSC
In short: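 Radioligand binding run by the NIMH Psychoactive Drug Screening Program. Otherwise Ki comes from sigmoidal curve fits of triplicate measurements in a single experiment, or is averaged over repeated experiments each run in triplicate.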

[2] = target: Sigma non-opioid intracellular receptor 1 (Homo sapiens, UniProt Q99720); assay: Displacement of [3H]-Pentazocine from human recombinant sigma1 receptor expressed in HEKT cells after 90 mins by microbeta scintillation counting method
Chain of Sigma non-opioid intracellular receptor 1 (Q99720 whole entry): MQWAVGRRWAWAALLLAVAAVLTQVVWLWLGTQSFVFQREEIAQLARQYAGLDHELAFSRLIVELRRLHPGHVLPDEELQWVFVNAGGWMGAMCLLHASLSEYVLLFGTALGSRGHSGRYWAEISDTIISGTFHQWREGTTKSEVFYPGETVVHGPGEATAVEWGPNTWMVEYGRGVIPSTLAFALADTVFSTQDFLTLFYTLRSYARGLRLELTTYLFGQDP

[3] = target: T1, Muscarinic acetylcholine receptor M5 (Homo sapiens) (UniProt P08912); assay: Displacement of [3H]-QNB/[3H]-NMS from human recombinant Muscarinic acetylcholine M5 receptor expressed in stable CHO cells at 10 uM after 90 mins by microbeta scintillation counting method relative to control
T1 sequence (whole entry): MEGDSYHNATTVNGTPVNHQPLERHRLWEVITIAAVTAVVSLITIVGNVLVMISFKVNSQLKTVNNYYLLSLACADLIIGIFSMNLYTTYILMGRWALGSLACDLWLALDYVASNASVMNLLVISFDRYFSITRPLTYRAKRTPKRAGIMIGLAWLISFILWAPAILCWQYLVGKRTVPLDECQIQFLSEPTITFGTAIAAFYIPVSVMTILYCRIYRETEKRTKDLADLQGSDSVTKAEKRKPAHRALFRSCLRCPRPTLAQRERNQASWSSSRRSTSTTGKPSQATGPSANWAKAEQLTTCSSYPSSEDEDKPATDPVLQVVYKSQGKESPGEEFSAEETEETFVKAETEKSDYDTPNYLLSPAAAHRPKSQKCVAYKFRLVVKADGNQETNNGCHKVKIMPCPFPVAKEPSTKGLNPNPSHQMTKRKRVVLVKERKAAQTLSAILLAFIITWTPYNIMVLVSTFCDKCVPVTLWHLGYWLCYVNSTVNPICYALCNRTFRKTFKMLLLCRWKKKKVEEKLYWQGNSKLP

[4] = target: T2, 5-hydroxytryptamine receptor 1A (Homo sapiens, UniProt P08908); assay: Displacement of [3H]-Way100635 from human recombinant 5-HT1A expressed in stable CHO cells after 90 mins by microbeta scintillation counting method
T2 sequence (P08908 whole entry): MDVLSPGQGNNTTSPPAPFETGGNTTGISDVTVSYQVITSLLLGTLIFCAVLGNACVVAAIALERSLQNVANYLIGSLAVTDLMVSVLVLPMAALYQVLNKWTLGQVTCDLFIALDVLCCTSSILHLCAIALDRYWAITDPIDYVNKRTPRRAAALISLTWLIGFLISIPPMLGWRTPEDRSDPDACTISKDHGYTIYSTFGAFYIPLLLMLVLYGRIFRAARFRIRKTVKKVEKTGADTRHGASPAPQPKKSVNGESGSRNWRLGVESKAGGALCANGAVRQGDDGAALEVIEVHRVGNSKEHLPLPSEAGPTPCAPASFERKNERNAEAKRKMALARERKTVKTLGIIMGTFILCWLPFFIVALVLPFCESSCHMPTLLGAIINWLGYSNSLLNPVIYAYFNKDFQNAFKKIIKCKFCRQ
In short: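 Run by NIMH Psychoactive Drug Screening Program. Otherwise, competition binding curves are generated and pKi is taken from a sigmoidal curve fit. Data are either triplicate measurements within one experiment, with the error from the fit, or the mean of repeated experiments, each run in triplicate.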

[5] = target: T3, Alpha-2A adrenergic receptor (Homo sapiens, UniProt P08913); assay: Displacement of [3H]-Rauwolscine from human recombinant adrenergic Alpha2A receptor expressed in stable MDCK cells after 90 mins by microbeta scintillation counting method
T3 sequence (P08913 whole entry): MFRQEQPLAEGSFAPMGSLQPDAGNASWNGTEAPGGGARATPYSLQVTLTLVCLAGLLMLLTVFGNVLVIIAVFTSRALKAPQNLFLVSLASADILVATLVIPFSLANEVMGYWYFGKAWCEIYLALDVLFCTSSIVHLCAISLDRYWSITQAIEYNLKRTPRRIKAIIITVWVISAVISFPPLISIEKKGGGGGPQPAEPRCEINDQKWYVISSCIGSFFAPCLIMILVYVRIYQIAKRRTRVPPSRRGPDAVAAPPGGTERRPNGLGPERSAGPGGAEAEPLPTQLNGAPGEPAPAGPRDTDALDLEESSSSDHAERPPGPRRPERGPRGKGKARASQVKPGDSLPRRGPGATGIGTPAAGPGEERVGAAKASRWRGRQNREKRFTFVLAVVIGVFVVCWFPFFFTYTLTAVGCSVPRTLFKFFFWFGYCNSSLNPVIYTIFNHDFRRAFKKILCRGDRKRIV
In short: (§2)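 Radioligand binding was run by the NIMH Psychoactive Drug Screening Program. Compounds were first screened at 10 μM. Those giving ≥50% binding were taken to full competition curves. Ki is reported as pKi from a sigmoidal curve fit of triplicate measurements in a single experiment; the error is the curve-fit error.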

[6] = target: T4, Alpha-2B adrenergic receptor (Homo sapiens, UniProt P18089); assay: Displacement of [3H]-Rauwolscine from human recombinant adrenergic Alpha2B receptor expressed in HEKT cells after 90 mins by microbeta scintillation counting method; in short: as §2
T4 sequence (P18089 whole entry): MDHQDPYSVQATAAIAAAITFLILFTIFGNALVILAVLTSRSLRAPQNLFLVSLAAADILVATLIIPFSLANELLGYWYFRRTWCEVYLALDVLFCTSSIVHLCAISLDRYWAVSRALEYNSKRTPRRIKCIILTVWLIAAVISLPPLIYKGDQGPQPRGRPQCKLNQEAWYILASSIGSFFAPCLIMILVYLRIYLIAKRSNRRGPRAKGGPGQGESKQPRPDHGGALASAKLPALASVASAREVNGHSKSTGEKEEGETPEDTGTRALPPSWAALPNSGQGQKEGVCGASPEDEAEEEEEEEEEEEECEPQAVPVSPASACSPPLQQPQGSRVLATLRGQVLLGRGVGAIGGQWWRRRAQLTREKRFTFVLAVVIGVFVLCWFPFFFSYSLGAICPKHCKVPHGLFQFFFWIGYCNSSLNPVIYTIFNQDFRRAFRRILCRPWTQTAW

[7] = target: 5-hydroxytryptamine receptor 6 (Homo sapiens, UniProt P50406); assay: Displacement of [3H]-LSD from human recombinant 5-HT6 receptor expressed in stable HEK cells at 10 uM after 90 mins by microbeta scintillation counting method relative to control; in short: as §1
Chain of 5-hydroxytryptamine receptor 6 (P50406 whole entry): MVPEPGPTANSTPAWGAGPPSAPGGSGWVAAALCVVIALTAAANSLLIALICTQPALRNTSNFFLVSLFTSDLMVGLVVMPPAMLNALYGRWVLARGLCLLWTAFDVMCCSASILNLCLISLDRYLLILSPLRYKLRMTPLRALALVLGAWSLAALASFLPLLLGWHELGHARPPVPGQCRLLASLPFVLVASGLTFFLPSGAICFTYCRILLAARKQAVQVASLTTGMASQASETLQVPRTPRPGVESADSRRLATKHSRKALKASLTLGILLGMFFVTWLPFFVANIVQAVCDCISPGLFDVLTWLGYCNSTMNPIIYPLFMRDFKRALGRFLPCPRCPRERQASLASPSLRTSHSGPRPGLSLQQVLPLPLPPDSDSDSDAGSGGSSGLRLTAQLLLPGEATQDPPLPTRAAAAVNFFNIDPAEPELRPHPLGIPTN

[8] = target: Beta-1 adrenergic receptor (Homo sapiens, UniProt P08588); assay: Displacement of [125I]-pindolol from human recombinant adrenergic Beta1 receptor expressed in Flp-In CHO cells after 90 mins by microbeta scintillation counting method; in short: as §1
Chain of Beta-1 adrenergic receptor (P08588 whole entry): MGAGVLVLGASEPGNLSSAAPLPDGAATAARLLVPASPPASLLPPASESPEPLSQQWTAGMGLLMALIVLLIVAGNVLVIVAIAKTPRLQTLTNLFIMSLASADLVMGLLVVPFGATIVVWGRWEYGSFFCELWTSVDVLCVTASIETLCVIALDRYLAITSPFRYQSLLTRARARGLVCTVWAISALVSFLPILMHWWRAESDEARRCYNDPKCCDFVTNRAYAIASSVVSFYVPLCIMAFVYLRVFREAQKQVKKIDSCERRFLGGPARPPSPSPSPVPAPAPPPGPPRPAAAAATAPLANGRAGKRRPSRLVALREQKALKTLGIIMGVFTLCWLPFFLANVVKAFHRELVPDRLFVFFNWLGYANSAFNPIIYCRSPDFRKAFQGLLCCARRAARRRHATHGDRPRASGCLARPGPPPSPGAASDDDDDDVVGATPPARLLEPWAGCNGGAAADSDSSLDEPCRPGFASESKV

Chain of Beta-3 adrenergic receptor (P13945 whole entry, looked up): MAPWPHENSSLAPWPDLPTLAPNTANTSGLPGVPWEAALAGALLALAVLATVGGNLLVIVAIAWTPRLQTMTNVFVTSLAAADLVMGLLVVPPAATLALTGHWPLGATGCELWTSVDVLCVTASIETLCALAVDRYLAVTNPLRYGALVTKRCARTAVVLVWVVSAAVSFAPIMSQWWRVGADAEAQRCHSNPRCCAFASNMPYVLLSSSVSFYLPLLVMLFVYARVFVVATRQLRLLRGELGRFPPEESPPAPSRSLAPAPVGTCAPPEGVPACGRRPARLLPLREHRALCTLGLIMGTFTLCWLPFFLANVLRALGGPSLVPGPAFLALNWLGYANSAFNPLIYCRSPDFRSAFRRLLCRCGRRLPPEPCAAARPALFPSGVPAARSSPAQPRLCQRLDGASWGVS

Q: What does the source list for CC[C@H]1c2cc(C)ccc2OC[C@@]1(C)N (racemic)?
A: inhibition [1]: < 50%; Ki (D(3) dopamine receptor): > 10 µM; Ki ([2]; read-out: pKi (converted)): 1 µM; inhibition [3]: < 50%; Ki ([4]; read-out: pKi (converted)): 2 µM; Ki [5]: > 10 µM; Ki [6]: > 10 µM; inhibition [7]: < 50%; Ki [8]: > 10 µM

Q: Which inhibition [1] does the source give for COc1cc(OC)c2c(c1)OC[C@@]1(C)NCC[C@@H]21 (racemic) here?
A: The inhibition was < 50%.

Q: And the Ki (D(3) dopamine receptor)?
A: Its Ki is > 10 µM.

Q: And the Ki ([2]; read-out: Ki)?
A: The Ki was 0.044 µM.

Q: What about the inhibition [3] of the same molecule?
A: The inhibition was < 50%.

Q: And the Ki ([4]; read-out: pKi (converted))?
A: Its Ki is 1 µM.

Q: What about the Ki [6] of the same molecule?
A: The Ki was > 10 µM.

Q: What about the inhibition [7] of the same molecule?
A: Its inhibition is < 50%.

Q: And the Ki [8]?
A: The Ki was 1 µM.

Q: Which results are given for C[C@@]12CN(c3ccccc3)c3ccccc3[C@@H]1CCN2 (racemic)?
A: Ki ([4]; cho, read-out: Ki): > 10 µM; Ki ([4]; read-out: pKi (converted)): > 10 µM; Ki [6]: > 10 µM; Ki [8]: 3.16 µM

Q: CC[C@H]1c2cc(OC)ccc2CC[C@@]1(C)N (racemic) was tested. Which inhibition [1] did it give?
A: Its inhibition is < 50%.

Q: What about the Ki (D(3) dopamine receptor) of the same molecule?
A: The Ki was > 10 µM.

Q: And the Ki ([2]; read-out: pKi (converted))?
A: Its Ki is 0.126 µM.

Q: What about the inhibition [3] of the same molecule?
A: The inhibition was < 50%.

Q: And the Ki ([4]; read-out: pKi (converted))?
A: The Ki was 0.631 µM.

Q: And the Ki [5]?
A: The Ki was 6.31 µM.

Q: And the Ki [6]?
A: The Ki was 5.01 µM.

Q: And the inhibition [7]?
A: Its inhibition is < 50%.

Q: And the Ki [8]?
A: Its Ki is > 10 µM.

Q: Which Ki ([2]; read-out: pKi (converted)) does the source give for CC[C@H]1c2ccccc2N(c2ccccc2)C[C@@]1(C)N (racemic) here?
A: Its Ki is 0.316 µM.

Q: And the Ki ([4]; read-out: Ki)?
A: Its Ki is 0.074 µM.

Q: What about the Ki [5] of the same molecule?
A: Its Ki is 0.398 µM.

Q: What about the Ki [6] of the same molecule?
A: Its Ki is 0.398 µM.

Q: What about the Ki [8] of the same molecule?
A: Its Ki is > 10 µM.
